Test results: ChEMBL document CHEMBL4725355, “Design, Synthesis, and Preclinical Evaluation of 3-Methyl-6-(5-thiophenyl)-1,3-dihydro-imidazo[4,5-b]pyridin-2-ones as Selective GluN2B Negative Allosteric Modulators for the Treatment of Mood Disorders” (J Med Chem, 2020)

Assays:
[1] = Ex vivo receptor occupancy at GluN2B in Sprague-Dawley rat assessed as 3-[3H] 1-(azetidin-1-yl)-2-[6-(4-fluoro-3-methyl-phenyl)pyrrolo[3,2-b]pyridin-1-yl]-ethanone labelling at 3 mg/kg, po measured after 2 hrs by autoradiography; type: functional
In short: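 Rats dosed orally at 3 mg/kg in 20% HP-β-CD; brains taken at 0.5, 2 and 6 h. Ex vivo autoradiography of brain slices with the ³H pyrrolo[3,2-b]pyridine GluN2B tracer. Labelling expressed relative to matching brain areas of vehicle-treated animals; n=2, ± SEM.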

[2] = target: Cytochrome P450 3A4 (Homo sapiens, UniProt P08684); assay: Inhibition of CYP3A4 in human liver microsomes using midazolam as substrate measured after 15 mins by LC-MS/MS analysis; type: ADME
Cytochrome P450 3A4, sequence (P08684 whole entry, canonical isoform): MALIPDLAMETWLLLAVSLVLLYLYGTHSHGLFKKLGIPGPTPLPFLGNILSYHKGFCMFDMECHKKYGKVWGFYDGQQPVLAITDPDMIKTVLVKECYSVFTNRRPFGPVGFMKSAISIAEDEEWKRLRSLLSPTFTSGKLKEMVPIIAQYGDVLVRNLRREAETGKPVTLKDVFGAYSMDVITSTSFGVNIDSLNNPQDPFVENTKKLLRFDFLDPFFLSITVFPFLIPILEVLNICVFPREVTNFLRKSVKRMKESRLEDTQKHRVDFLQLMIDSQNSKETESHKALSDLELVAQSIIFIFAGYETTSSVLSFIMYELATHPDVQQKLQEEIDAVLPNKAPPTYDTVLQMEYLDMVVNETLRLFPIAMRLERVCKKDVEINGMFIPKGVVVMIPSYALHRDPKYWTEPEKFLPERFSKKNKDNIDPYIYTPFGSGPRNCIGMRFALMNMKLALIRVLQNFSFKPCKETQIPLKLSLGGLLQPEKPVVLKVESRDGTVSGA
In short: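 Human liver microsomes incubated with isoform-specific probe substrates and the test compound at concentrations up to 20 µM. IC50 derived from inhibition of metabolite formation; mean of two independent experiments, with known specific inhibitors as positive controls.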

[3] = Oral bioavailability in mouse at 2.5 mg/kg by LC-MS/MS analysis; type: ADME, organism-based; conditions: in vivo

- IC50 [2]: > 50 µM
- bioavailability [3]: 69%
Compound: Cn1c(=O)n(CC(=O)N2CCC2)c2cc(-c3ccc(C(F)(F)F)s3)cnc21
- Occ [1]: 76%
